Here are results for 22 molecules from ChEMBL document CHEMBL1135991 (J Med Chem, 2002).

Experiment [1] has as its target T1, Melanocortin receptor 3 (Homo sapiens, UniProt P41968). In words: Stimulation of intracellular cAMP levels in HEK293 cells expressing human Melanocortin-3 receptor.
Experiment [2] addresses T2, Melanocortin receptor 5 (Homo sapiens, UniProt P33032). As to the kind of experiment: Stimulation of intracellular cAMP levels in HEK293 cells expressing human melanocortin 5 receptor.
In experiment [3] the target is T3, Melanocortin receptor 4 (Homo sapiens, UniProt P32245). As to the kind of experiment: Stimulation of intracellular cAMP levels in CHO cells expressing human Melanocortin-4 receptor. The format is functional, cell-based. (In general: Cyclic AMP is a second messenger, typically raised through Gs and lowered through Gi signalling.)
T3 sequence (P32245 whole entry): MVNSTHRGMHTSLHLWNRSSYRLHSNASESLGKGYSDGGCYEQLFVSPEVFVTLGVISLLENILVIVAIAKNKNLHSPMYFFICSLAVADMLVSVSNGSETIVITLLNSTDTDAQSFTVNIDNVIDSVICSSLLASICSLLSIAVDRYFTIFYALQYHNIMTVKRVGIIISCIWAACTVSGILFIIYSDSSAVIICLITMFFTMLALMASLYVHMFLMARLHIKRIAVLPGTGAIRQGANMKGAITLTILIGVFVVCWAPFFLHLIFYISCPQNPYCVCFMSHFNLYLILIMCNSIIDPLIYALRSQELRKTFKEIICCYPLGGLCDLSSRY
Experiment [4] has as its target T2, Melanocortin receptor 5. As to the kind of experiment: Binding affinity for human melanocortin 5 receptor (hMC5R) expressed in HEK293 cells. The format is cell-based.
The target in experiment [5] is T3, Melanocortin receptor 4. In words: Binding affinity for human Melanocortin-4 receptor (hMC4R).
For experiment [6], the target named is T2, Melanocortin receptor 5. In words: Effective concentration against human melanocortin 5 receptor (hMC5R) in HEK293 cells. The experiment is classed as cell-based. Summed up:
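Transfected HEK293 cells were seeded 50 000/well 48 h ahead. They were preincubated 1 min at 37 °C in EBSS with IBMX, then given varying melanotropin concentrations for 3 min at 37 °C. The reaction was stopped with ice-cold Tris/EDTA and lysates boiled 15 min. Supernatant cAMP was measured by competitive binding kit. EC50 came from a nonlinear least-squares fit; duplicate experiments, each in triplicate.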

In experiment [7] the target is T1, Melanocortin receptor 3. In words: Inhibition of human Melanocortin-3 receptor (hMC3R) expressed in HEK293 cells. The format is cell-based.
Experiment [8] has as its target T1, Melanocortin receptor 3. In words: Binding affinity for human Melanocortin-3 receptor (hMC3R) expressed in HEK293 cells. The format is cell-based.
Experiment [9] has as its target T3, Melanocortin receptor 4. In words: Inhibition of binding to human Melanocortin-4 receptor (hMC4R).
For experiment [10], the species on record is Homo sapiens. As to the kind of experiment: Selectivity as ratio of binding affinity for human melanocortin 1 and melanocortin 3 receptors.
Experiment [11] deals with Melanocortin receptor (M1 and M4) (Homo sapiens) (UniProt P32245+Q01726). As to the kind of experiment: Selectivity as ratio of binding affinity for human melanocortin 1 and melanocortin 4 receptors. The format is protein assay.

T2 sequence (P33032 whole entry): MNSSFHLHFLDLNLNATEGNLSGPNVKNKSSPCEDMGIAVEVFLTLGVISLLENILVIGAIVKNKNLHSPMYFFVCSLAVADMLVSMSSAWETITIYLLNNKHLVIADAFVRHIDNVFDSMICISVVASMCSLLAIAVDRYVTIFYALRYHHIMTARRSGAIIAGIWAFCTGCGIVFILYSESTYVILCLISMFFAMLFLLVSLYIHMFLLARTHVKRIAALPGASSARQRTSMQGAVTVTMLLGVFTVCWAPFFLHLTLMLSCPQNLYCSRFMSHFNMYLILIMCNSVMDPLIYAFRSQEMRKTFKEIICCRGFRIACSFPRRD
T1 sequence (P41968 whole entry): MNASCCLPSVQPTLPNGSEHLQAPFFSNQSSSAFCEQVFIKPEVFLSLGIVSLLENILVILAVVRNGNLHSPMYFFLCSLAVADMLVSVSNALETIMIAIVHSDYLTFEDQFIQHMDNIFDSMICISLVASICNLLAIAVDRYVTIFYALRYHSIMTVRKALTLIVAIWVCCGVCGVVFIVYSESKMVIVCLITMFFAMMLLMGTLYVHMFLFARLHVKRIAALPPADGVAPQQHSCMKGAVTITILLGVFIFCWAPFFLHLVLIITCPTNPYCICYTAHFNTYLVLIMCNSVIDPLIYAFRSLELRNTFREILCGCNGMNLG

For `C[C@@H]1NC(=O)CCC(=O)NCCCC[C@H](C(N)=O)NC(=O)[C@@H](Cc2c[nH]c3ccccc23)NC(=O)[C@H](CCCN=C(N)N)NC(=O)[C@@H](Cc2ccccc2)NC1=O`, the figures for the ACT in experiment [1], in experiment [2] and in experiment [3] were 19%, 0% and 35%, respectively.

Take `N=C(N)NCCC[C@H]1NC(=O)[C@H](Cc2ccccc2)NC(=O)[C@H]2CCCN2C(=O)CCC(=O)NCCCC[C@@H](C(N)=O)NC(=O)[C@H](Cc2c[nH]c3ccccc23)NC1=O`: the ACT in experiment [1] amounted to 21%; in experiment [2], 100%; in experiment [3] it was 60.5%.

Regarding `N=C(N)NCCC[C@@H]1NC(=O)[C@@H](Cc2ccccc2)NC(=O)[C@H](Cc2c[nH]cn2)NC(=O)CCC(=O)NCCCC[C@@H](C(N)=O)NC(=O)[C@H](Cc2c[nH]c3ccccc23)NC1=O`, the Ki – broadly, the equilibrium dissociation constant of an inhibitor or competing ligand from its target – stood at 660 nM in experiment [4], 5.7 nM in experiment [5] and 77 nM in [8]. Moreover, the 50% effective concentration (EC50) (commonly the concentration that produces a half-maximal response) in experiment [6] was 560 nM; in experiment [7], 70 nM; in experiment [9], 1.6 nM.

Consider `C[C@@H]1NC(=O)[C@@H](Cc2ccccc2)NC(=O)[C@H](Cc2cnc[nH]2)NC(=O)CCC(=O)NCCCC[C@@H](C(N)=O)NC(=O)[C@H](Cc2c[nH]c3ccccc23)NC1=O`, for which the results for the half-maximal effective concentration (EC50) in experiment [6], in experiment [7] and in [9] were > 10000 nM, 1000 nM and > 1000 nM, respectively. Besides, the affinity in [8] corresponds to a Ki of 370 nM.

With `N=C(N)NCCC[C@@H]1NC(=O)[C@@H](Cc2ccccc2)NC(=O)[C@@H]2CCCN2C(=O)CCC(=O)NCCCC[C@@H](C(N)=O)NC(=O)[C@H](Cc2c[nH]c3ccccc23)NC1=O`, the inhibitory constant (Ki) in experiment [4] (hek293) amounted to 990 nM; in [5], 190 nM; in experiment [8] (hek293), 390 nM. For the same molecule, the values for the EC50 in experiment [6] (hek293), in experiment [7] (hek293) and in experiment [9] were 1300 nM, 790 nM and 2300 nM, respectively.

Consider `N=C(N)NCCC[C@@H]1NC(=O)[C@@H](Cc2ccc3ccccc3c2)NC(=O)[C@H](Cc2cnc[nH]2)NC(=O)c2ccccc2C(=O)NCCCC[C@@H](C(N)=O)NC(=O)[C@H](Cc2c[nH]c3ccccc23)NC1=O`, for which the inhibition constant Ki in experiment [4] came to 5700 nM; in [5] it was 57 nM; in experiment [8], 7.8 nM. For the same molecule, the EC50 in [6] is 640 nM; in experiment [7] it was 18 nM; in experiment [9], > 10000 nM.

For the molecule `C[C@H]1NC(=O)[C@H](Cc2c[nH]cn2)NC(=O)CCC(=O)NCCCC[C@H](C(N)=O)NC(=O)[C@@H](Cc2c[nH]c3ccccc23)NC(=O)[C@H](CCCN=C(N)N)NC1=O`, the ACT in experiment [1], in [2] and in [3] was 0% each time.

`N=C(N)NCCC[C@@H]1NC(=O)[C@@H](Cc2ccccc2)NC(=O)[C@H](Cc2c[nH]cn2)NC(=O)c2ccccc2C(=O)NCCCC[C@H](C(N)=O)NC(=O)[C@@H](Cc2c[nH]c3ccccc23)NC1=O`: the ACT worked out at 76% in [1], 0% in experiment [2] and 98% in experiment [3].

Consider `NCCCC[C@H](NC(=O)[C@H](Cc1c[nH]c2ccccc12)NC(=O)[C@H](CCCN=C(N)N)NC(=O)[C@@H](Cc1ccccc1)NC(=O)[C@H](Cc1c[nH]cn1)NC(=O)CCC(=O)O)C(N)=O`, for which the ACT came to 100% in experiment [1], 100% in [2] and 26.5% in experiment [3].

Turning to `N=C(N)NCCC[C@@H]1NC(=O)[C@@H](Cc2ccc3ccccc3c2)NC(=O)[C@H](Cc2c[nH]cn2)NC(=O)CCC(=O)NCCCC[C@@H](C(N)=O)NC(=O)[C@H](Cc2c[nH]c3ccccc23)NC1=O`, the inhibition constant (Ki) in experiment [4] was 140 nM; in experiment [5] it was 87 nM; in experiment [8], 12.1 nM. Also, the values for the 50% effective concentration (EC50) in experiment [6], in experiment [7] and in [9] were 150 nM, 70 nM and 260 nM, respectively.

Take `N=C(N)NCCC[C@@H]1NC(=O)[C@@H](Cc2ccccc2)NC(=O)[C@H](Cc2c[nH]cn2)NC(=O)CCC(=O)NCCCC[C@H](C(N)=O)NC(=O)[C@@H](Cc2c[nH]c3ccccc23)NC1=O`: the Selectivity ratio in experiment [10] was 52.5; in [11], 700. Besides, the ACT in experiment [1] was 95%; in [2], 67%; in experiment [3] it was 100%.

On to `N=C(N)NCCC[C@@H]1NC(=O)[C@@H](Cc2ccc3ccccc3c2)NC(=O)[C@H](Cc2c[nH]cn2)NC(=O)c2ccccc2C(=O)NCCCC[C@H](C(N)=O)NC(=O)[C@@H](Cc2c[nH]c3ccccc23)NC1=O`, for which the ACT was 36% in experiment [1], 56% in [2] and 0% in experiment [3].

In the case of `N=C(N)NCCC[C@@H]1NC(=O)[C@@H](Cc2ccc3ccccc3c2)NC(=O)[C@H](Cc2cnc[nH]2)NC(=O)CCCC(=O)NCCCC[C@@H](C(N)=O)NC(=O)[C@H](Cc2c[nH]c3ccccc23)NC1=O`, the inhibition constant (Ki) in experiment [4] is 26 nM; in experiment [5] it was 220 nM; in experiment [8], 5.9 nM. For the same molecule, the concentration giving a half-maximal response (EC50) is 1.01 nM in [6], > 10000 nM in [7] and 1200 nM in experiment [9].

On to `C[C@@H]1NC(=O)CCC(=O)NCCCC[C@@H](C(N)=O)NC(=O)[C@H](Cc2c[nH]c3ccccc23)NC(=O)[C@H](CCCN=C(N)N)NC(=O)[C@@H](Cc2ccccc2)NC1=O`, for which the Ki in [5] turned out to be 1700 nM; in experiment [8] it was 1400 nM. Moreover, the figures for the 50% effective concentration (EC50) in [6], in [7] and in experiment [9] were > 10000 nM, 42 nM and 22 nM, respectively.

Take `C[C@H]1NC(=O)[C@H](Cc2c[nH]cn2)NC(=O)CCC(=O)NCCCC[C@@H](C(N)=O)NC(=O)[C@H](Cc2c[nH]c3ccccc23)NC(=O)[C@H](CCCN=C(N)N)NC1=O`: the EC50 in experiment [6] (hek293), in [7] (hek293) and in experiment [9] was > 10000 nM throughout.

In the case of `N=C(N)NCCC[C@@H]1NC(=O)[C@@H](Cc2ccccc2)NC(=O)[C@H](Cc2cnc[nH]2)NC(=O)c2ccccc2C(=O)NCCCC[C@@H](C(N)=O)NC(=O)[C@H](Cc2c[nH]c3ccccc23)NC1=O`, the inhibitory constant (Ki) was found to be 58 nM in experiment [5] and 280 nM in experiment [8]. Further, the concentration giving a half-maximal response (EC50) was > 5000 nM in experiment [6], 13 nM in experiment [7] and 70 nM in experiment [9].

Regarding `N=C(N)NCCC[C@@H]1NC(=O)[C@@H](Cc2ccccc2)NC(=O)[C@H](Cc2c[nH]cn2)NC(=O)CCCC(=O)NCCCC[C@@H](C(N)=O)NC(=O)[C@H](Cc2c[nH]c3ccccc23)NC1=O`, the values for the inhibition constant (Ki) in experiment [4], in [5] and in experiment [8] were 3100 nM, 670 nM and 110 nM, respectively. Besides, the EC50 in [6] was > 10000 nM; in [7], 75 nM; in [9], 50 nM.

In the case of `N=C(N)NCCC[C@H](NC(=O)[C@@H](Cc1ccccc1)NC(=O)[C@H](Cc1cnc[nH]1)NC(=O)CCC(=O)O)C(=O)N[C@@H](Cc1c[nH]c2ccccc12)C(=O)N[C@@H](CCCCN)C(N)=O`, the Ki amounted to 880 nM in [4], 630 nM in experiment [5] and 140 nM in experiment [8]. Moreover, the concentration giving a half-maximal response (EC50) amounted to 1100 nM in experiment [6], 68 nM in experiment [7] and 3000 nM in experiment [9].

In the case of `N=C(N)NCCC[C@@H]1NC(=O)[C@@H](Cc2ccc3ccccc3c2)NC(=O)[C@H](Cc2c[nH]cn2)NC(=O)CCC(=O)NCCCC[C@H](C(N)=O)NC(=O)[C@@H](Cc2c[nH]c3ccccc23)NC1=O`, the ACT was 88% in experiment [1], 100% in experiment [2] and 35% in experiment [3].

For `N=C(N)NCCC[C@@H]1NC(=O)[C@@H](Cc2ccccc2)NC(=O)[C@H](Cc2c[nH]cn2)NC(=O)CCCC(=O)NCCCC[C@H](C(N)=O)NC(=O)[C@@H](Cc2c[nH]c3ccccc23)NC1=O`, the ACT worked out at 100% in experiment [1], 0% in [2] and 100% in experiment [3].

`N=C(N)NCCC[C@@H]1NC(=O)[C@@H](Cc2ccc3ccccc3c2)NC(=O)[C@H](Cc2c[nH]cn2)NC(=O)CCCC(=O)NCCCC[C@H](C(N)=O)NC(=O)[C@@H](Cc2c[nH]c3ccccc23)NC1=O`: the ACT in experiment [1] stood at 0%; in experiment [2], 81%; in experiment [3], 22.8%.

Take `C[C@@H]1NC(=O)[C@@H](Cc2ccccc2)NC(=O)[C@H](Cc2c[nH]cn2)NC(=O)CCC(=O)NCCCC[C@H](C(N)=O)NC(=O)[C@@H](Cc2c[nH]c3ccccc23)NC1=O`: the ACT is 53% in [1], 0% in experiment [2] and 0% in experiment [3].
